Screening data from PubChem BioAssay.
Shown are actives, neighbours in structure and some others; about 4.6% of the full set was active somewhere.
Wee1 degr inh: inhibitors of human Wee1 degradation. actives 1.2% (n = 220,000). reporter increase, % at 5 µM. HeLa Luc-Wee1K328M stability, luciferase luminescence; 100% = proteasome inhibitor MG132 effect. P30291;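 active = activation above the mean of all tested compounds plus 3 SD, set per screening run, cut at about 8.8% in these data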;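 note: cells exposed to compound for 20 h before luminescence read; 0% = DMSO alone and 100% = MG132 at 30 µM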
Target sequence (P30291 whole entry K328M): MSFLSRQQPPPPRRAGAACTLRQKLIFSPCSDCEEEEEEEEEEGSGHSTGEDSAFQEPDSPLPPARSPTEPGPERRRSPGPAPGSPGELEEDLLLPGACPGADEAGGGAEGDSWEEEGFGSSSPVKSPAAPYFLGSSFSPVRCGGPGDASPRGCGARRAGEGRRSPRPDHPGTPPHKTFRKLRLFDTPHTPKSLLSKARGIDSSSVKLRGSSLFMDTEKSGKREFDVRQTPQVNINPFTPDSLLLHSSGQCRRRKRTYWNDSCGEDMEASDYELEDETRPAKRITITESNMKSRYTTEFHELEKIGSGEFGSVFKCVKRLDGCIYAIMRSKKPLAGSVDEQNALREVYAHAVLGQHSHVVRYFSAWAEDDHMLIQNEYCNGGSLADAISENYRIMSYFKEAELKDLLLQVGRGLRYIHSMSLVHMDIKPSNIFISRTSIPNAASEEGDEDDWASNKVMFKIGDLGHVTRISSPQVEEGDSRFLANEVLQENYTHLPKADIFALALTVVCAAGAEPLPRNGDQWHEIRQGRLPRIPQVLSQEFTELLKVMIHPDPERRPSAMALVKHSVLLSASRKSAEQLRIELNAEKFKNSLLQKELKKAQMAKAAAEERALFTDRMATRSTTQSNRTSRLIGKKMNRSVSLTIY
NF-kB neuron act: raises NF-kB expression in human neuronal cells; fold change at 12.5 µM; AID 1239; actives 1.6% (n = 190,000); NF-kB reporter expression; active compounds read high; in the data active = fold change above about 3.3
p97 inhibitor: human p97 ATPase inhibition; P55072; recombinant p97 ATPase, Kinase-Glo ATP luminescence, 3 h; inhibition, % at 8 µM; actives 0.42% (n = 220,000); in the data active = inhibition above about 15%;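 note: 0% = DMSO vehicle and 100% = wells lacking enzyme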
MDM2 E3 inh: inhibitors of human Mdm2 E3 ubiquitin ligase; Q00987; cell-based MDM2 ubiquitination luciferase reporter, 2 h; 0 = plate control, 100 = twice control, blank-subtracted; signal enhancement, % at 5 µM; actives 0.11% (n = 210,000); AID 1230;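 active = signal enhancement of 30% or more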;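 note: luminescence tracks abundance of the self-degrading MDM2-luciferase fusion protein; higher signal means inhibition of MDM2 E3 ligase activity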
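System: stable MDM2–luciferase fusion reporter cells / Input: 2000 cells seeded into each well / Schedule: 4 h settle plus 2 h compound, 37 °C / Compound: single-point 5 µM / Buffer or medium: cells held in DMEM / Benchmarks: control and blank well means / Evaluation: percent signal gain over controls, blank-subtracted / Measured by: luciferase luminescence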
APP 5'UTR act: activates APP 5'UTR luciferase reporter; SH-SY5Y APP 5'UTR luciferase reporter, luminescence; zero percent = DMSO vehicle wells; activation, % at 2 µM; actives 1% (n = 190,000); AID 1276;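 active = activation above a set limit, based on mean plus 3 SD of controls, cut at about 140% in these data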
STAT1 act: increases IFN-gamma driven STAT1 reporter signal | actives 2.6% (n = 200,000) | activation (% of control), % at 5.5 µM | NIH 3T3 STAT1-luciferase reporter, luminescence; 100% = IFN-gamma alone, no compound;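 active = activation above the screen-wide mean activation plus 3 SD, cut at about 130% in these data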;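 note: raw ratio to IFN-gamma control signal so 100% means no change and 0% no light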
* hit, by the source's call; / = no result given.

SMILES | Wee1 degr inh | NF-kB neuron act | p97 inhibitor | MDM2 E3 inh | APP 5'UTR act | STAT1 act
COc1ccc(S(=O)(=O)N2c3cc(Cl)ccc3Oc3nc4ccccc4nc32)cc1 | 1 | 3.6* | 1 | 3 | 17 | 95
COc1ccc(OC)c(/C=C2\SC(=S)N(C(C(=O)O)c3ccccc3)C2=O)c1 (stereo not drawn) | 9.7* | / | 2 | -17 | / | /
Cc1cc(C(=O)COC(=O)Cc2n[nH]c(=O)c3ccccc23)c(C)n1-c1ccc2c(c1)OCCO2 | 5 | 0.68 | -1 | -11 | 3 | 83
Oc1ccc(CN2CCN(Cc3ccccc3)CC2)c2cccnc12 | -2 | 6* | 4 | -25 | 12 | 102
C#CC(C)(CC)NC(=O)c1cc2nc(C3CC3)cc(C(F)(F)F)n2n1 (stereo not drawn) | 0 | 1.4 | 5 | -11 | 13 | 109
c1ccc(-c2noc(-c3cccc4ccccc34)n2)cc1 | 6 | 6.1* | -1 | -8 | 100 | 142*
CCOC(=O)N1CCN(c2ncnc3c2[nH]c2ccc(OC)cc23)CC1 | 1 | 0.52 | -6 | -9 | 5 | 51
Cc1ccc2nc(-c3ccccc3)cn2c1 | -6 | 0.96 | -52 | 0 | 3 | 23
Cc1cccn2cc(-c3ccccc3)nc12 | 2 | 4.3* | -4 | -38 | 154* | 138*
COc1ccccc1C(=O)Nc1ccc2c(c1)OCO2 | 3 | 2.6 | 0 | -5 | 91 | 132*
COC(=O)c1ccc(COc2ccccc2/C=N/NC(=O)c2cccnc2)cc1 | 0 | 1.1 | 8 | -5 | 2 | 110
c1ccc2[nH]c(SCC3CCCCO3)nc2c1 (stereo not drawn) | 3 | 3.7* | 1 | -17 | 152* | 131*
Clc1ccc2nc(N3CCCCC3)[nH]c2c1 | 4 | 5.3* | -1 | -38 | 119 | 136*
O=C(CCNS(=O)(=O)c1cccc2nsnc12)NCc1ccccc1Cl | 1 | 1.1 | 2 | 2 | -4 | 102
COc1ccc(CCn2c(=O)[nH]c3cc(C(=O)N4CCN(c5ccccn5)CC4)ccc3c2=O)cc1OC | 1 | 1.4 | -2 | -10 | 32 | 92
CCOC(=O)N1CCN(c2ccc(Cl)cc2)CC1 | -4 | 1.5 | -3 | 0 | 3 | 98
COC(=O)c1[nH]c2ccc(Br)cc2c1NC(=O)CN1CCN(C2CCCCC2)CC1 | -2 | 4* | -12 | -8 | 8 | 90
O=[N+]([O-])c1ccc2nnn(O)c2c1 | 0 | 1.4 | 1 | 0 | -14 | 99
Cc1cccn2cc(CNc3ccccc3)nc12 | -1 | 2.3 | 1 | -16 | 17 | 123
COc1ccc(/C=C/C(=O)OCC(=O)Nc2ccc(C)cc2)cc1S(=O)(=O)N1CCOCC1 | 4 | 1.1 | 2 | -4 | -17 | 92
O=C(NC(=S)Nc1ccc(CN2CCOCC2)cc1)c1cc2ccccc2o1 | 2 | 1.3 | 2 | -11 | 14 | 109
Cc1ccc(/C=C/C(=O)c2ccc(N3CCOCC3)cc2)s1 | 1 | 3.3 | 2 | -50 | 106 | 135*
COc1ccccc1/C=C/C(=O)N1CCOCC1 | 1 | 1 | 5 | -12 | -26 | 101
Cc1cc(N2CCN(C(=O)c3ccco3)CC2)n2nc(C)c(-c3ccccc3)c2n1 | 3 | 1.3 | -5 | -23 | -17 | 91
Cc1onc(-c2ccccc2)c1C(=O)NNC(=S)NC(=O)c1ccc2c(c1)OCO2 | -1 | / | 4 | -18 | / | /
SMILES | Wee1 degr inh | NF-kB neuron act | p97 inhibitor | MDM2 E3 inh | APP 5'UTR act | STAT1 act
O=C(NC(=S)NCC1CCCO1)c1ccccc1 (stereo not drawn) | 9.0* | 1.3 | 3 | 0 | 6 | 116
CCC(C)NC(=S)N1CCN(C)CC1 (stereo not drawn) | -2 | 1.1 | -3 | -1 | -1 | 94
Nc1nc(Nc2cccc(F)c2)nc2ccccc12 | 3 | 5.3* | 8 | -19 | 97 | 145*
O=C(O)c1ccccc1NS(=O)(=O)c1cccc(C(F)(F)F)c1 | -3 | 0.98 | 4 | -16 | -7 | 102
CCN(C(=O)COC(=O)c1cc(-c2ccccc2)nc2ccc(Br)cc12)C1CCS(=O)(=O)C1 (stereo not drawn) | 9.2* | 0.99 | 0 | -8 | 7 | 102
Cc1ccc(OCC(=O)N/N=C/c2cn(C)c3ccccc23)cc1 | 9.2* | / | -1 | -2 | / | /
COc1ccc(C(=O)Nc2cc3c(oc2=O)CCCC3=O)cc1 | 1 | 1.2 | 2 | -7 | 10 | 138*
Cc1cc(C)c(C#N)c(SCc2nc3ccccc3c(=O)[nH]2)n1 | 1 | 2.5 | 1 | / | 153* | 113
CC1CCN(C(=O)Cn2nnc(-c3cccs3)n2)CC1 | 1 | 2.1 | 0 | -5 | 54 | 129*
CNC(=O)c1ccccc1NC(=O)c1c(O)c2c([nH]c1=O)CCCC2 | 2 | 0.84 | -2 | -4 | -3 | 106
COc1ccc(C(=O)Nc2nccs2)cc1[N+](=O)[O-] | 2 | 1.5 | 5 | -14 | 5 | 112
Cc1cccc(/C=N/NC(=O)Cn2nnnc2N)n1 | 6 | / | 7 | -12 | / | /
O=C(NCc1ccc(Cl)cc1)c1ccc(CSc2nc3ccncc3[nH]2)cc1 | -2 | / | 3 | -12 | / | /
O=C(NCc1ccccc1)c1nc2ccccc2s1 | 4 | 1.1 | 1 | 7 | 39 | 112
CCOC(=O)c1ccc(NC(=O)Nc2ccc(F)cc2)cc1 | 10* | 1.3 | 2 | -9 | 7 | 108
Cc1ccccc1NC(=O)c1csc2c1CCCC2 | -2 | 1.7 | 0 | -21 | 25 | 117
N/C(=N\OC(=O)c1ccc([N+](=O)[O-])cc1)c1cccnc1 | 0 | 1.7 | 2 | -4 | 25 | 121
O=C(Nc1cccc(-c2nc3ccccc3c(=O)o2)c1)c1ccccc1 | 2 | 1 | 4 | -18 | 17 | 94
O=C(NCCSc1ccccn1)c1ccc(Cl)cc1 | 4 | 6.1* | 0 | -37 | 209* | 121
Cc1ccccc1NC(=O)c1onc2c1CCCC2 | 1 | 3.6* | -5 | -17 | 94 | 142*
CC[C@@H](C)C(NC(=O)OC(C)(C)C)c1cn([C@@H](CCCCNC(=O)OC(C)(C)C)C(=O)N2CCN(C(=O)OC(C)(C)C)CC2)nn1 (stereo partly drawn) | 0 | 0.47 | -3 | / | 15 | 106
Cc1ccc(OCC(=O)NNC(=O)C(=O)N2CCCC2)c(C)c1 | 2 | 1.1 | -1 | -13 | -5 | 86
Cn1cc(CN2CCCC(CO)(Cc3cccc(Cl)c3)C2)cn1 (stereo not drawn) | 0 | 1.1 | 0 | 3 | 1 | 104
CC(C)c1nnc(NC(=O)c2ccc(N3C(=O)CCC3=O)cc2)s1 | -2 | 1.9 | -1 | -4 | 5 | 136*
COc1ccccc1/C=C(/CC(=O)NCc1ccc2c(c1)OCO2)c1nc2ccccc2s1 | -1 | 1.1 | -11 | -19 | 9 | 90
CCOC(=O)c1cn(CC(=O)Nc2ccc(OC)cc2OC)nn1 | 0 | 1.1 | -3 | -2 | 19 | 92
[NH-]c1ncnc2c1N=C[N+]2=CC=CCO | 1 | / | 0 | -11 | / | /
